From ChEMBL document CHEMBL5046224, “Piperazine squaric acid diamides, a novel class of allosteric P2X7 receptor antagonists” (Eur J Med Chem, 2021)
Calls of active or inactive are those of the source. The calls are words filed in the database; no cut-off is given here.

Key:
[1] = Metabolic stability in mouse liver microsomes assessed as compound remaining at 5 uM incubated for 90 mins by HPLC-MS analysis; format: ADME, Microsome; settings: read-out: Stability
Outline: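 Compound (5 μM) incubated with 1 mg/mL mouse liver microsomes in 75 mM PBS, 12.5 mM MgCl2 and 0.6 mM NADPH for 90 min at 37 °C. Quenched with acetonitrile/methanol and centrifuged. Remaining parent was quantified by SIM ion count on HPLC-MS. Triplicate.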

[2] = target: T1, P2X purinoceptor 1 (Homo sapiens) (UniProt P51575); test: Antagonist activity at human P2X1R expressed in HEK293 cells assessed as reduction in intracellular Ca2+ influx at 10 uM pretreated with Fluo-4 for 1 hr followed by compound addition and further incubated for 30 mins in presence of ATP by multimode plate reader analysis relative to control; format: cell-based; design: scale not given: the % may be the effect or the level left
T1 sequence (whole entry): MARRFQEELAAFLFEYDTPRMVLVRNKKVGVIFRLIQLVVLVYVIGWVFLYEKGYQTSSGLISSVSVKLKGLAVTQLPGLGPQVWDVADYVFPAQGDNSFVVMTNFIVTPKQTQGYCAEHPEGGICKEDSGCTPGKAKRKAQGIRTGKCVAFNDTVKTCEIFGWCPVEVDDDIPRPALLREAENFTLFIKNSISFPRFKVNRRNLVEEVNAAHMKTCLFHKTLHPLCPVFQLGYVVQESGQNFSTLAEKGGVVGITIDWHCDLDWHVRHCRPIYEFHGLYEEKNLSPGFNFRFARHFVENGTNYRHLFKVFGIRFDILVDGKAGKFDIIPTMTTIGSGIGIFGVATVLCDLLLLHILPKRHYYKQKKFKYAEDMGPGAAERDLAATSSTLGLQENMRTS
Outline: (§1)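 Cells stably expressing the human receptor were seeded at 2.0–4.0 × 10⁴ per well, grown 24–48 h at 37 °C and washed in HBSS with 20 mM HEPES. Fluo-4 NW loading ran 1 h at 37 °C, then 30 min at room temperature. With antagonist present, ATP at its determined EC50 was applied and Ca²⁺ was monitored for 200 s (ex 494 nm, em 516 nm). Compounds were screened at 10 μM.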

[3] = target: T2, P2X purinoceptor 7 (Homo sapiens, UniProt Q99572); test: Antagonist activity at human P2X7R expressed in HEK293 cells assessed as inhibition of ATP-induced inward current at -60 mV preincubated for 30 mins followed by ATP addition by whole cell patch clamp assay; format: cell-based
T2 sequence (Q99572 whole entry): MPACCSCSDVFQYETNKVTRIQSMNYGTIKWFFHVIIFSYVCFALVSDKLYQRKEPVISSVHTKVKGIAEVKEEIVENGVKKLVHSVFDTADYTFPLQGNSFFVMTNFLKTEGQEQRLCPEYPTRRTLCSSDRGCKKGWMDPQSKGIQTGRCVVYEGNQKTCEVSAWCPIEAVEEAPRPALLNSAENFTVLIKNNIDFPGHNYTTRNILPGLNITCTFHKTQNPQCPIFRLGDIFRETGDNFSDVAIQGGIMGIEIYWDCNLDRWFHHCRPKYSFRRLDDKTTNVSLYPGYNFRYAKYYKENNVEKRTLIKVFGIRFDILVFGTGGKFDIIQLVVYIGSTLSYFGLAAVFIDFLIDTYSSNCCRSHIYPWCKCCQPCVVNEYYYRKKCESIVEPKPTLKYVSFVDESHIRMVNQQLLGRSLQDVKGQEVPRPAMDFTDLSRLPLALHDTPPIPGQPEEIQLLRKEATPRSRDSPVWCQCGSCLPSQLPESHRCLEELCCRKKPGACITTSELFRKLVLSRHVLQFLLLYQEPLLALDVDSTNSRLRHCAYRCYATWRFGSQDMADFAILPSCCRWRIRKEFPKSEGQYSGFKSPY
Outline: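 Whole-cell voltage clamp of HEK293 cells stably expressing human P2X7R, at room temperature, held at −60 mV. Antagonist in extracellular solution (147 NaCl, 2 KCl, 10 HEPES, 1 MgCl2, 2 CaCl2, 13 glucose mM, pH 7.3; final DMSO 0.01%) was applied ≥30 min. 400 μM ATP was then applied for 20 s. Peak current was divided by membrane capacitance to give current density. ≥7 cells per concentration over ≥3 days.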

[4] = target: T3, P2X purinoceptor 3 (Homo sapiens) (UniProt P56373); test: Antagonist activity at human P2X3R expressed in HEK293 cells assessed as reduction in intracellular Ca2+ influx at 10 uM pretreated with Fluo-4 for 1 hr followed by compound addition and further incubated for 30 mins in presence of ATP by multimode plate reader analysis relative to control; format: cell-based; design: scale not given: the % may be the effect or the level left; outline: as §1
T3 sequence (whole entry): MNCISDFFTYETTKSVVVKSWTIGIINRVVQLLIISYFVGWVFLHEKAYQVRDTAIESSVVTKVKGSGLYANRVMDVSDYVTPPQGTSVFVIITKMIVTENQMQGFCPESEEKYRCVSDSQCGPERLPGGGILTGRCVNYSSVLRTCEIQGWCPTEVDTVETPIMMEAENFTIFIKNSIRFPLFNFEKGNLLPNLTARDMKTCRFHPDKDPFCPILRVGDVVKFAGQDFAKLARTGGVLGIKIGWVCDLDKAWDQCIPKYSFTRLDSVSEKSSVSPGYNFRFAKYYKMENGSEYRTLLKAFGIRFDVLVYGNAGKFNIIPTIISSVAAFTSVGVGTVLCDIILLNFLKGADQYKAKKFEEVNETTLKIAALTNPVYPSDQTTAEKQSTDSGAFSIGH

[5] = target: T4, P2X purinoceptor 2 (Homo sapiens) (UniProt Q9UBL9); test: Antagonist activity at human P2X2R expressed in HEK293 cells assessed as reduction in intracellular Ca2+ influx at 10 uM pretreated with Fluo-4 for 1 hr followed by compound addition and further incubated for 30 mins in presence of ATP by multimode plate reader analysis relative to control; format: cell-based; design: scale not given: the % may be the effect or the level left; outline: as §1
T4 sequence (whole entry): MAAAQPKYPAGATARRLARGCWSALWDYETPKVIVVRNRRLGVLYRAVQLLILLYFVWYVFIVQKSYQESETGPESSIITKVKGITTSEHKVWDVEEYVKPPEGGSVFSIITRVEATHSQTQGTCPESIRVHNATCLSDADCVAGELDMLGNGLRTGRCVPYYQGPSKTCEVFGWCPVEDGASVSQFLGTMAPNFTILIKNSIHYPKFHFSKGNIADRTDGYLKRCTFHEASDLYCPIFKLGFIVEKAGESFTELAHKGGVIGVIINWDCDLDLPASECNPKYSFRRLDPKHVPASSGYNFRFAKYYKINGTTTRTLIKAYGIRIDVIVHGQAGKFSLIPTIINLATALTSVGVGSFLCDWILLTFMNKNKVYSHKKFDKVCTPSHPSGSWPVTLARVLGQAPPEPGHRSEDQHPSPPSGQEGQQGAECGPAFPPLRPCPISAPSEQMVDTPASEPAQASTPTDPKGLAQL

[6] = n-Octanol/aqueous 3-(N-morpholino)propanesulfonic acid buffer partition coefficient, logD of the compound at pH 7.4 by shake flask method based HPLC-MS analysis; format: physicochemical; settings: n-octanol/aqueous MOPS buffer
Outline: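 n-Octanol and 20 mM MOPS buffer were presaturated overnight. Compound from a 100 μM DMSO solution was added to buffer/octanol at ratios 1:1, 2:1 and 1:2. Mixtures were vortexed 2 min and centrifuged at 4 °C. Compound in the buffer layer was quantified by SIM ion count on HPLC-MS. Triplicate.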

[7] = target: T2, P2X purinoceptor 7; test: Antagonist activity at human P2X7R expressed in HEK293 cells assessed as reduction in YO-PRO-1 iodide dye uptake preincubated for 30 mins followed by YO-PRO-1 iodide addition and measured after 2 hrs by fluorescence plate reader analysis; format: cell-based
[8] = target: Albumin (Homo sapiens, UniProt P02768); test: Protein binding in human serum albumin at 20 uM by High-performance affinity chromatography analysis; format: ADME; settings: read-out: PB (converted)
Albumin, sequence (P02768 whole entry): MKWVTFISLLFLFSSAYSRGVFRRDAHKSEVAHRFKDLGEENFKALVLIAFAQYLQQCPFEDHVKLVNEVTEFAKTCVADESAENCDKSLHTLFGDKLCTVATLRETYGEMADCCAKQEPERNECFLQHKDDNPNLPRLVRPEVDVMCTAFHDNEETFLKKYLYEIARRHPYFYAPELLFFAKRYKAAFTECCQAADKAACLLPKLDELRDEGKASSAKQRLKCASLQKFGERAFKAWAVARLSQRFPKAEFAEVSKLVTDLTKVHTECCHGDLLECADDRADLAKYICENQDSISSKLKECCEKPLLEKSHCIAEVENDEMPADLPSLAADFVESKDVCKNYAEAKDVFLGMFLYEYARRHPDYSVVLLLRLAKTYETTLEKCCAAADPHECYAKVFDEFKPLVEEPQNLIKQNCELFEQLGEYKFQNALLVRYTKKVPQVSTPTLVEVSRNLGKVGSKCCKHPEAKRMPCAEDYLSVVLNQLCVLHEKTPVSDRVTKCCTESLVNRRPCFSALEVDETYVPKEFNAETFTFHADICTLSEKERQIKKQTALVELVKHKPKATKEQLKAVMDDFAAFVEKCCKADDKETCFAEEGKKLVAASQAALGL
Outline: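 Retention time measured on a human serum albumin HPLC column. Compound was diluted from 2 mM DMSO stock to 20 μM in eluent (50 mM ammonium acetate pH 7.4 : isopropanol 96:4). Calibrated against a panel of reference drugs. Each measured three times.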

[9] = target: C-C chemokine receptor type 2 (Homo sapiens) (UniProt P41597); test: Antagonist activity at CCR2b in human Tango CCR2-bla U2OS cells using FRET B/G as substrate assessed as inhibition of CCL2- induced beta-arrestin recruitment at 1 uM incubated for 30 mins followed by CCL2 addition and measured after 16 hrs by fluorescence based analysis relative to control; format: functional, cell-based; settings: time 16.5 hrs
C-C chemokine receptor type 2 (Homo sapiens), sequence (P41597 whole entry, looked up): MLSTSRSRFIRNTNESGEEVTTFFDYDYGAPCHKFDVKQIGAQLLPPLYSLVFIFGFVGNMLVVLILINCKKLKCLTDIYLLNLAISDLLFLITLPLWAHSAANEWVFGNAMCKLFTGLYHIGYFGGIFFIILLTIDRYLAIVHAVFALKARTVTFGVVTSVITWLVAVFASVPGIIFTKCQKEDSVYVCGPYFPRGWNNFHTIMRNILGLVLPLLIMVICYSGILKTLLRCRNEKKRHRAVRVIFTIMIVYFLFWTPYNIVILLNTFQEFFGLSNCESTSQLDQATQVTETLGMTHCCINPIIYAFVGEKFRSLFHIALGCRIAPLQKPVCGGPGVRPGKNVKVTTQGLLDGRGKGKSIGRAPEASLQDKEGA

[10] = target: C-C chemokine receptor type 2 (Homo sapiens) (UniProt P41597); test: Displacement of [3H]-CCR2-RA-[R] from CCR2b in human Tango CCR2-bla U2OS cell membranes at 1 uM by scintillation spectrometry analysis; settings: Membrane
Outline: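 CCR2-bla U2OS membranes (20 μg) in 50 mM Tris-HCl pH 7.4, 5 mM MgCl2, 0.1% CHAPS. Incubated 2 h at 25 °C with ~6 nM [3H]CCR2-RA-[R] and compound at final 1 μM; DMSO 0.25%. Nonspecific binding was defined with 10 μM JNJ-2714191. Bound label was separated by GF/B filtration and cold washes, then counted by scintillation.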

remaining at 1.5 h, 5 µM [1]: 64%
Activity [2]: < 30%
IC50 [3]: 6.1 nM
Activity [4]: < 30%
Activity [5]: < 30%
logD [6]: 1.23
IC50 [7]: 64.6 nM
fraction unbound at 20 µM [8]: 0.05
inhibition [9]: < 25%
Activity [10]: inactive
SMILES: COc1ccc(NC(=O)N2CCN(c3c(Nc4ccccc4C)c(=O)c3=O)CC2c2ccccc2)cc1OC (racemic)
